Where “and” joins values, the source holds several entries; their conditions need not be identical. Equal values may be shown once.
Columns and labels:
[1] = molecular target: recombinant L. donovani CYP51 (Leishmania donovani, UniProt A0A3S7WRS7); assay: Fluorescence-based L. donovani CYP51 inhibition assay; assay type: biochemical
recombinant human CYP3A4 = recombinant human CYP3A4 (Homo sapiens, UniProt P08684); assay: Inhibition of recombinant human CYP3A4; assay type: in vitro ADME
HepG2 cells = assay: HepG2 toxicity assay; assay type: cell-based
[2] = test system: L. donovani-infected female BALB/c mice; assay: Murine visceral leishmaniasis model; assay type: in vivo; settings: three days after final dose
Procedure, shortened: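 Female BALB/c mice infected with L. donovani; groups of four. Dosing by oral gavage for 5 consecutive days, starting one week post-infection. Test compound was given at 75 or 37.5 mg/kg/day in 50% PEG400/50% water. Reference drug miltefosine was given at 10 mg/kg/day in water. The vehicle control group received PEG-400. Liver parasitemia was determined three days after the final dose, reported as percent reduction (mean ± S.E.M.).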

J774 macrophages = assay: J774 macrophage toxicity assay; assay type: cell-based, mouse
[3] = test system: intracellular L. donovani; assay: L. donovani-infected macrophage assay; assay type: cell-based, Leishmania donovani; settings: Leishmania donovani, Macrophage, read-out: IC50 against L. donovani
L. donovani CYP51 = L. donovani CYP51 ligand binding spectra; set-up: species or system Leishmania donovani; settings: titration of CYP51; absorbance maximum 431 nm, minimum 412–413 nm
Procedure, shortened: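 Purified N-terminally truncated L. donovani CYP51 (CYP51-32c, His-tagged; purity by SDS-PAGE/anti-His Western blot, CO-difference spectra) at 0.5 µM, titrated in 30 mM potassium phosphate pH 7.4 with 0.1 mM EDTA and 20% glycerol. […], and sample-minus-reference difference spectra were recorded.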

Chain of recombinant human CYP3A4 (P08684 whole entry): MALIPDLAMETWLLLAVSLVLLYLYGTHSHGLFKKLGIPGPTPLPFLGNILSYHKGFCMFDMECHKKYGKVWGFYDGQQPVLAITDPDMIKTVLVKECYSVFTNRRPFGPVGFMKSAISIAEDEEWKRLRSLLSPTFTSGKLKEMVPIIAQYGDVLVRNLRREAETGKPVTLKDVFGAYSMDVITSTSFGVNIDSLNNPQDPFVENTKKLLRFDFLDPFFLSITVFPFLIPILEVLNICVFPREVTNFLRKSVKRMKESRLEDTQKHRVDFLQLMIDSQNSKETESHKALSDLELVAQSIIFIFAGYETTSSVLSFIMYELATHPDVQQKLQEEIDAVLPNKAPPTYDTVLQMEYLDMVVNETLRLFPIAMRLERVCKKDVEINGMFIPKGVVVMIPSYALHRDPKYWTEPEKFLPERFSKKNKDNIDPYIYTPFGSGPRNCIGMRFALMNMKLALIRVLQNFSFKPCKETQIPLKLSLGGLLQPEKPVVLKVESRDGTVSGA

SMILES: CC(C)Oc1cc(OCCCCCCCCn2ccnc2)ccc1NC(=N)c1ccccn1 [Compound 24c, N-(4-((8-(1H-imidazol-1-yl)octyl)oxy)-2-isopropoxyphenyl) picolinimidamide]
- IC50 [1]: 330 ± 10 nM
- IC50 (recombinant human CYP3A4): 80 ± 9 nM
- Selectivity index (IC50 vs. mammalian cell line/IC50 vs. L. donovani) (HepG2 cells; HepG2 cells vs. intracellular L. donovani): 23
- IC50 (HepG2 cells; Homo sapiens, HepG2, 72 h, read-out: IC50 against HepG2): 12000 ± 2000 nM
- Reduction in liver parasitemia ([2]; 37.5 mg/kg/day × 5 p.o.): 17 ± 5%
- Reduction in liver parasitemia ([2]; 75 mg/kg/day × 5 p.o., mean ± S.E.M.): 33% and 33 ± 7%
- Selectivity index (IC50 vs. mammalian cell line/IC50 vs. L. donovani) (J774 macrophages; J774 macrophages vs. intracellular L. donovani): 13
- IC50 (J774 macrophages; Mus musculus, J774, read-out: IC50 against J774 macrophages): 6800 ± 200 nM
- IC50 [3]: 530 ± 50 nM
- CYP51 binding spectrum type (L. donovani CYP51): typical Type II binding spectra

— publication PMC8553517 (ACS infectious diseases, 2021)
